From ChEMBL document CHEMBL1140279, “Synthesis and antimalarial evaluation of new N1-(7-chloro-4-quinolyl)-1,4-bis(3-aminopropyl)piperazine derivatives” (Bioorg Med Chem Lett, 2005)

Columns and labels:
MRC5 [1] = experiment: Ratio of CC50/IC50 was determined; assay type: functional, Homo sapiens
How it was run: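 Selectivity index taken as the ratio of CC50 on MRC-5 human diploid embryonic lung cells (colorimetric MTT assay) to IC50 for growth inhibition of the chloroquine-resistant Plasmodium falciparum strain FcB1. The IC50s come from triplicate experiments and are reported with standard error.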

Plasmodium falciparum = experiment: Antimalarial activity as growth inhibition of chloroquine-resistant Plasmodium falciparum FcB1; assay type: functional, organism-based
How it was run: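 Parasite growth inhibition assay on the chloroquine-resistant P. falciparum FcB1 strain. IC50 values are derived from triplicate experiments and reported with standard error.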

MRC5 [2] = experiment: Cytotoxic concentration of compound of compound […] MRC-5 cells (human diploid embryonic lung cell line); assay type: functional
How it was run: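 Cytotoxicity measured on MRC-5 human diploid embryonic lung cells with a colorimetric MTT assay, giving the CC50.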

Q: For `N#CCCCCN(CCCN1CCN(CCCNc2ccnc3cc(Cl)ccc23)CC1)CC1CC1`, which Ratio (MRC5 [1]) is on record?
A: Its Ratio is 404.

Q: And the IC50 (Plasmodium falciparum)?
A: The IC50 was 9.9 nM.

Q: And the CC50 (MRC5 [2])?
A: The CC50 was 4 µM.

Q: `CC(C)(C)OC(=O)NCCC(=O)N(CCCN1CCN(CCCNc2ccnc3cc(Cl)ccc23)CC1)CC1CC1` was tested. Which Ratio (MRC5 [1]) did it give?
A: Its Ratio is 116.

Q: What about the IC50 (Plasmodium falciparum) of the same compound?
A: Its IC50 is 34.2 nM.

Q: And the CC50 (MRC5 [2])?
A: The CC50 was 4 µM.

Q: Which Ratio (MRC5 [1]) does the source give for `NCCCN(CCCN1CCN(CCCNc2ccnc3cc(Cl)ccc23)CC1)CC1CC1` here?
A: The Ratio was >210.

Q: What about the IC50 (Plasmodium falciparum) of the same compound?
A: Its IC50 is 152 nM.

Q: And the CC50 (MRC5 [2])?
A: The CC50 was > 32 µM.

Q: What does the source list for `NC(=O)CCC(=O)N(CCCN1CCN(CCCNc2ccnc3cc(Cl)ccc23)CC1)CC1CC1`?
A: IC50 (Plasmodium falciparum): < 1000 nM; CC50 (MRC5 [2]): > 32 µM

Q: `O=C(O)CCC(=O)N(CCCN1CCN(CCCNc2ccnc3cc(Cl)ccc23)CC1)CC1CC1` was tested. Which Ratio (MRC5 [1]) did it give?
A: Its Ratio is >23.

Q: What about the CC50 (MRC5 [2]) of the same compound?
A: The CC50 was > 32 µM.

Q: For `NCCC(=O)N(CCCN1CCN(CCCNc2ccnc3cc(Cl)ccc23)CC1)CC1CC1`, which Ratio (MRC5 [1]) is on record?
A: The Ratio was >80.

Q: What about the CC50 (MRC5 [2]) of the same compound?
A: Its CC50 is > 32 µM.

Q: For `O=C(CCCO)N(CCCN1CCN(CCCNc2ccnc3cc(Cl)ccc23)CC1)CC1CC1`, which Ratio (MRC5 [1]) is on record?
A: Its Ratio is 122.

Q: And the IC50 (Plasmodium falciparum)?
A: Its IC50 is 172 nM.

Q: And the CC50 (MRC5 [2])?
A: The CC50 was 21 µM.

Q: Which results are given for `O=C(C1CC1)N(CCCN1CCN(CCCNc2ccnc3cc(Cl)ccc23)CC1)CC1CC1`?
A: Ratio (MRC5 [1]): 2076; IC50 (Plasmodium falciparum): 6.5 nM; CC50 (MRC5 [2]): 13.5 µM

Q: What does the source list for `CC(C)(C)OC(=O)NCCCN(CCCN1CCN(CCCNc2ccnc3cc(Cl)ccc23)CC1)CC1CC1`?
A: Ratio (MRC5 [1]): 317; IC50 (Plasmodium falciparum): 12.6 nM; CC50 (MRC5 [2]): 4 µM
